# Bioassay records (PubChem)
# Sampled rows, rich in hits. Any-hit rate of the full collection: about 3.4%.
# IMP-1 inh: blocks Pseudomonas aeruginosa IMP-1 metallo-beta-lactamase; purified IMP-1, nitrocefin hydrolysis, epi-absorbance fluorescence; inhibition, % at 5.6 µM; 0.45% of 290,000 active; AID 1556;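 active = inhibition above the mean plus 3 SD of all compounds in the same screening run, cut at about 4.5% in these data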;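 also: 0% = IMP-1 with DMSO and 100% = DMSO wells lacking enzyme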
#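 assay system = purified recombinant IMP-1 metallo-beta-lactamase enzyme | schedule = 15 min preincubation plus 25 min reaction at 25 °C | signal = Epi-absorbance fluorescence, 480 nm excitation, 530 nm emission | read-out basis = percent inhibition from optical density relative to buffer-blank wells | controls = IMP-1 with DMSO as 0%, enzyme-free DMSO as 100%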
# VIM-2 inh: blocks Pseudomonas aeruginosa VIM-2 metallo-beta-lactamase; 0.89% of 290,000 active; purified VIM-2, nitrocefin hydrolysis, epi-absorbance fluorescence; inhibition, % at 5.6 µM;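 active = inhibition above the mean of all tested compounds plus 3 SD, cutoff set per screening run, cut at about 7.5% in these data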;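 also: red hydrolysis product quenches plate fluorescence so inhibitors raise well fluorescence; 0% = enzyme with DMSO and 100% = DMSO without enzyme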
# ANO1 block: blocks the mouse calcium-activated chloride channel TMEM16A; Q8BHY3; HEK293 TMEM16A/YFP iodide influx fluorescence, ionomycin; normalized B-score (activity score, 25-100; higher = stronger inhibition) at 10 µM; 1.2% of 310,000 active; AID 588511;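 active = ratio plate-corrected score three or more library SD toward inhibition, starting fluorescence score within five deviations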;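 also: score derived from kinetic fluorescence span divided by baseline fluorescence per well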
# CHT inh: inhibitors of human choline transporter CHT; Q9GZV3; CHT-expressing cells, membrane potential dye, choline response; hits give low values; B-score at 10 µM; 0.86% of 310,000 active;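 active = B-score over 3 SD under the library average, and starting fluorescence ratio not unusually high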;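 also: choline stimulus applied at its EC90 after an EC20 pre-addition; B-score computed on integrated fluorescence ratio after choline addition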
# ANO1 activ: activates or potentiates the mouse TMEM16A chloride channel; Q8BHY3; HEK293 TMEM16A/YFP-H148Q/I152L, iodide quench fluorescence; hits give low values; B-score at 10 µM; 0.3% of 340,000 active; AID 623877;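 active = fluorescence-ratio B-score plate-corrected deviation score at least 3 library SD below zero, with starting fluorescence score within 5 deviations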;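 also: channel opened by trigger with iodide after compound preincubation; score built on the fluorescence ratio of max minus min over baseline; more negative score means more quench and so TMEM16A activation or potentiation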
# CHT PAM: human CHT allosteric activation; CHT-expressing cells, membrane potential dye, choline EC20; hits give high values; LV-AA mutant CHT in HEK293 cells; AID 488977; B-score at 10 µM; 0.49% of 310,000 active; Q9GZV3;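 active = initial fluorescence not abnormally high and integrated response B-score, plate-corrected, over 3 SD above library mean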
# TMEM16A reconf: reconfirmed blocker of mouse TMEM16A calcium-activated chloride channel; shares compounds with ANO1 block; HEK293 TMEM16A/YFP-H148Q, iodide quench fluorescence; ionomycin added to raise cell calcium; inhibition, % at 10 µM; 39% of 2,300 active;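 active = mean duplicate percent inhibition, scaled so buffer wells are 0 and the reference blocker 100, over three buffer SD above buffer mean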
# HEK293 Ca mobil: alters calcium mobilization in TMEM16A HEK293 cells, counter-screen; 2% of 2,300 active; TMEM16A/YFP HEK293, Fluo4 calcium mobilization; calcium response (% of ionomycin), % at 10 µM; shares compounds with ANO1 block;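 active = duplicate-averaged calcium signal over 20% of the ionomycin maximum, relative to buffer baseline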;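 also: each well's signal is peak minus trough fluorescence divided by its pre-addition baseline; 0% = buffer wells and 100% = ionomycin wells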
# Parental YFP cnt: acts in parental YFP-HEK293 cells lacking TMEM16A, counter-screen; iodide YFP quench, ionomycin; YFP ratio F(max-min)/F0 at 10 µM; AID 652233; 2,300 tested, under 10 active; shares compounds with ANO1 block;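 active = yellow fluorescent protein signal ratio exceeding the buffer control mean by over 5 SD of those controls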;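 also: ratio is mean of duplicate wells from kinetic YFP trace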
# ClC-1 rat inh: blocks the rat ClC-1 voltage-dependent chloride channel | shares compounds with ANO1 block | CHO ClC-1-YFP, iodide influx fluorescence quench; iodide control reads 0, buffer control 100 | ratio percent, % at 10 µM | 2,300 tested, under 10 active | AID 652236;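 active = duplicate-mean ratio percent above the mean of iodide-only control wells, which defines zero, plus 5 of their SD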;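 also: higher percent means stronger block of ClC-1 iodide influx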
# Target sequence (P35524 whole entry, looked up): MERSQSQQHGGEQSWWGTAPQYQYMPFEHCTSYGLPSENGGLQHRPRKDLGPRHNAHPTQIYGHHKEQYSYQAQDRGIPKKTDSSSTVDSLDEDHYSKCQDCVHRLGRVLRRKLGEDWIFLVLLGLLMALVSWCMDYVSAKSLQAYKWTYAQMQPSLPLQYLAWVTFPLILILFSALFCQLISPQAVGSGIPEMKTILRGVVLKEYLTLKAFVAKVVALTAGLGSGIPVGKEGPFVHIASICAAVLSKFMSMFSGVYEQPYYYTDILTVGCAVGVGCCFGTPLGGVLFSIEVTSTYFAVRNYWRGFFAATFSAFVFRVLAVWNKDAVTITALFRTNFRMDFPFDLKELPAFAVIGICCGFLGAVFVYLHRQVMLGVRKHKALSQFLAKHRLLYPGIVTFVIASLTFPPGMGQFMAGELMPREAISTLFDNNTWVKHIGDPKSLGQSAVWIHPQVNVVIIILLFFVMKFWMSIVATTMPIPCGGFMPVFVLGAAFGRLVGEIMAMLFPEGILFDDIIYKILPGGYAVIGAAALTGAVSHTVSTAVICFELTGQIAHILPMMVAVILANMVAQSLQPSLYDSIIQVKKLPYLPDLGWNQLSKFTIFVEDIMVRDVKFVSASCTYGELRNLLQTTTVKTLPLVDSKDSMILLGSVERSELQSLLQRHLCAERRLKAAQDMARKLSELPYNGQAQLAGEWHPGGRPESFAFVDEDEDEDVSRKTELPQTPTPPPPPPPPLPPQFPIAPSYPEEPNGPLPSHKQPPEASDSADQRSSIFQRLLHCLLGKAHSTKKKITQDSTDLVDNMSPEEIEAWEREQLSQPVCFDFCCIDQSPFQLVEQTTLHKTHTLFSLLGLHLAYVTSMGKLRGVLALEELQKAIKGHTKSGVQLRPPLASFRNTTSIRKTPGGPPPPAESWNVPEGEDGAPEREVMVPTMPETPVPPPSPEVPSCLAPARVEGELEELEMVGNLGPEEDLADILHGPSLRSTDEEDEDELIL
# Active calls of the source: *; i = inactive; / = no result given; ! = not active in a repeat.
SMILES,IMP-1 inh,VIM-2 inh,ANO1 block,CHT inh,ANO1 activ,CHT PAM,TMEM16A reconf,HEK293 Ca mobil,Parental YFP cnt,ClC-1 rat inh
CCN(Cc1ccccc1)C(c1ccccn1)c1nnnn1C(C)(C)CC (configuration not stated),0,0,i,i,i,i,/,/,/,/
COCCN(C(=O)C1CC(=O)N(Cc2ccccc2)C1)c1nc(-c2ccc([N+](=O)[O-])cc2)cs1 (configuration not stated),/,/,/,/,i,/,/,/,/,/
COc1cc(/C=N/NC(=O)c2nonc2C)ccc1O,-2,-3,i,i,i,i,i,i,-0.89,2
C=CCn1c2ccccc2n2nc(C)c(=O)nc12,-2,1,i,i,i,i,/,/,/,/
CCCCOC(=O)Nc1ccc(N2CCCCC2)cc1,0,-2,i,i,i,i,i,i,-1.1,-4
COC(=O)C1=C(C)N(Cc2ccccc2)C(=NCc2ccc(OC)cc2)N[C@H]1c1ccccc1,/,/,/,/,i,/,/,/,/,/
CCN1C[C@@H]2[C@@H]3C(=O)N(C)C(=O)[C@@H]3[C@](C)(C1=O)N2C(=O)c1ccc(C(F)(F)F)cc1,/,/,/,/,i,/,/,/,/,/
CCC(Sc1nc(C)cc(=O)[nH]1)C(=O)Nc1nc(-c2ccccc2)cs1 (configuration not stated),-4,-7,25*,i,i,i,43%*,i,-1.1,-10
COc1ccc(CCc2nnc(NS(C)(=O)=O)s2)cc1,-4,-3,i,i,i,i,/,/,/,/
CSc1ccc(CN(C)C(=O)c2ccc(S(=O)(=O)Nc3ccccc3)cc2)cc1,/,/,25*,i,i,i,i,i,-1.2,-12
CCOC(=O)N1CCC(NC(=O)C(Cc2ccccc2)NC(=O)C2CCCCC2)CC1 (configuration not stated),-4,-2,i,i,i,i,/,/,/,/
CN(CC(=O)Nc1ccc(Cl)cc1)C(=O)c1cccc(S(=O)(=O)N2CCN(Cc3ccccc3)CC2)c1,/,/,25*,i,i,i,i,i,-1.1,-9
CCN(/C=N/c1sc2c(c1C#N)CCCCC2)CC,-2,-1,100*,i,i,i,i,i,-1.3,-9
CCCCCCNc1cc2n(c(=O)n1)CCc1cc(OC)c(OC)cc1-2,-1,0,i,i,i,i,i,i,-1,-12
CN(C)S(=O)(=O)c1ccc(N2CCCC2)c(C(=O)N2CCN(S(=O)(=O)c3ccc(F)c(F)c3)CC2)c1,/,/,/,/,i,/,/,/,/,/
N=c1n(Cc2ccccc2)c2ccccc2n1CC(O)COc1ccc(Cl)cc1Cl (configuration not stated),-4,-5,/,/,i,/,/,/,/,/
O=C(O)c1ccccc1N/N=C/c1cc(Br)cc(Br)c1O,0,0,25*,i,i,i,78%*,i,-1,-21
O=C(c1ccc(N2CCN(C3CC(=O)N(Cc4cccs4)C3=O)CC2)cc1)c1cccnc1 (configuration not stated),-1,-1,i,i,i,i,/,/,/,/
N#CC1=C(N)OC2=C(CCc3ccccc32)C1c1ccccc1Cl (configuration not stated),-2,1,i,i,i,i,38%*,i,-1,0
COc1ccccc1NC(=O)C(C)N(C)CC(=O)Nc1cccc2ccccc12 (configuration not stated),/,/,/,/,i,/,/,/,/,/
CCOc1ccc(OCc2ccc(C(=O)N3CCCCC3)o2)cc1,-2,-2,i,i,i,i,/,/,/,/
Fc1cnc(Cl)nc1NC1CCCCC1,-4,-5,i,i,i,i,/,/,/,/
CCN(CC)S(=O)(=O)c1ccc(S(=O)(=O)Nc2c(C)nn(C)c2C)cc1,/,/,25*,i,i,i,30%*,i,-0.91,-5
CCCCN(C(=O)C1CCCC1)c1c(N)n(CCC)c(=O)[nH]c1=O,/,/,/,/,i,/,/,/,/,/
FC(F)(F)c1nc(N2CCCC2)ncc1-c1nnnn1-c1ccc(Cl)cc1,-7,-1,25*,i,i,i,i,i,-1.1,-20
SMILES,IMP-1 inh,VIM-2 inh,ANO1 block,CHT inh,ANO1 activ,CHT PAM,TMEM16A reconf,HEK293 Ca mobil,Parental YFP cnt,ClC-1 rat inh
CCOC(=O)c1cnc(-n2nc(C)cc2C)nc1NC1CCCC1,-4,8.4*,25*,i,i,i,54%*,i,-0.95,-38
O=C(c1cc2ccccc2oc1=O)N1CCN(CCc2ccccc2)CC1,-3,-3,25*,i,i,i,i,i,-1.1,-15
O=C(Nc1nc(-c2ccc(Cl)s2)cs1)c1cccs1,0,2,25*,i,i,i,i,i,-0.96,-18
O=C1c2ccccc2C(=O)N1Cc1nn2c(-c3ccc(Cl)cc3)nnc2s1,/,/,25*,i,i,i,i,i,-0.96,-4
CCn1c(=O)c([N+](=O)[O-])c(N2CCSCC2)c2ccccc21,0,2,25*,i,i,i,i,i,-0.85,-8
C=CCc1cc(OC)ccc1OCC(O)CN1CCN(c2ccc(OC)cc2)CC1 (configuration not stated),-2,-2,25*!,i,i,i,i,i,-1.2,-14
CC(=O)c1c(C)[nH]c(C(=O)CN2C(=O)NC(C)(CCC(C)C)C2=O)c1C (configuration not stated),-2,-1,i,i,i,i,/,/,/,/
Fc1ccc2nc(Nc3nc4c(F)cccc4s3)sc2c1,-5,-3,25*,i,i,i,25%*,i,-0.89,-13
Cc1cc(Br)ccc1NC(=O)CN(C)C(=O)c1cc([N+](=O)[O-])ccc1N1CCOCC1,/,/,i,i,i,i,/,/,/,/
